CRFBP-R2 block: antagonists of CRF-binding protein/CRF-R2 receptor complex | HEK293 CRF-R2/CRF-BP, CRF-induced calcium fluorescence | inhibition, % at 11.8 µM | 350,000 compounds, 0.59% hits | AID 588475;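 active = inhibition of the ligand-induced calcium signal above about 50% at the single tested concentration, limit read from the data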
697 NFkB inh: inhibitors of the PMA/ionomycin-induced NF-kB reporter in 697 B cells; 697 B-cell NF-kB luciferase reporter, 16 h; inhibition, % at 4 µM; 330,000 compounds, 0.33% hits; AID 435022; in the data active = inhibition above about 35%
UPR CHOP act: apoptotic UPR (CHOP) activation | CHO-CHOP luciferase reporter, luminescence; percent of tunicamycin response over DMSO baseline | activation, % at 10 µM | 330,000 compounds, 0.34% hits | AID 449763;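 active = at 10 µM dose, activation of 40% or more, normalized to positive control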;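 note: 100% = tunicamycin at 10 µg/mL and 0% = DMSO alone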
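Assay system: CHO cells with stable CHOP pathway luciferase reporter; Buffer or medium: F12 plus 10% serum; Times: 16-18 h cell attachment, then 6 h compound exposure, 37 °C; Signal: luciferase luminescence; Read-out basis: percent activation relative to tunicamycin control; Control set: tunicamycin high control, DMSO low control.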
Jurkat NFkB inh: inhibitors of the PMA/ionomycin-induced NF-kB reporter in Jurkat cells. PMA/ionomycin-induced NF-kB luciferase reporter, luminescence. inhibition, % at 4 µM. 330,000 compounds, 0.53% hits; in the data active = inhibition above about 50%
XBP1 UPR activ: activators of adaptive arm of unfolded protein response (XBP1). 330,000 compounds, 0.33% hits. activation, % at 20 µM. CHO-XBP1 luciferase reporter, IRE1-XBP1 UPR activation, luminescence; percent of tunicamycin response, DMSO as zero. AID 463104;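 active = versus positive control, 20 µM dose yields 30% or more activation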;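 note: 100% = tunicamycin at 10 µg/mL and 0% = DMSO only wells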
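Material: CHO cell line with stable XBP1 luciferase reporter; schedule: 16-18 h cell attachment at 37 °C, then 6 h compound exposure; signal: glow luminescence from Steady-Glo reagent; medium: serum-containing F12 medium, 10% FBS; benchmarks: tunicamycin 10 µg/mL and vehicle-only wells; read-out: percent activation relative to tunicamycin reference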
Jurkat NFkB conf: inhibitors of the PMA/ionomycin-induced NF-kB reporter in Jurkat cells, retest | shares compounds with Jurkat NFkB inh | AID 435020 | 2,700 compounds, 27% hits | inhibition, % at 4 µM | Jurkat NF-kB luciferase, 16 h;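 active = inhibition reaching about 45% at 4 µM in either replicate, limit read from the data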;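 note: plate controls were PMA/ionomycin stimulated DMSO wells for no effect and unstimulated DMSO wells for full effect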
Active calls of the source: *; . = not tested or not shown. Only some compounds are listed: those with a hit (about 1.8% of all), similar ones and a draw of the others.

SMILES	CRFBP-R2 block	697 NFkB inh	UPR CHOP act	Jurkat NFkB inh	XBP1 UPR activ	Jurkat NFkB conf
CCOC(=O)c1cccc(NS(=O)(=O)c2ccc(NC(C)=O)cc2)c1	5	5	-4	21	1	.
CCCCc1nnc(NC(=O)c2oc3ccc(OC)cc3c2C)s1	-28	-31	2	-3	5	.
O=C1Nc2ccc(S(=O)(=O)NCCCO)c3cccc1c23	7	-3	2	-4	-3	.
Cc1cc(NC(=O)CSc2nnc3c(C)cc4c(C)ccc(C)c4n23)no1	-7	-34	0	59*	0	20
Cc1ccc(-c2cn(-c3ccccc3)c(SCC(=O)NC3CCS(=O)(=O)C3)n2)cc1C (centres undefined)	-35	-205	6	-160	1	-119
CCn1cc(C(=O)O)c(=O)c2cc(F)c(N3CCN(C(=S)NC(=O)c4ccc(OC)cc4)CC3)cc21	-7	13	2	7	-3	.
COc1ccc(N2CCN(C(=O)c3cccc(S(=O)(=O)N4CCc5ccccc54)c3)CC2)cc1	6	7	0	-6	-2	.
COc1ccc(C(=S)N2CCN(c3cccc(Cl)c3)CC2)c(OC)c1	7	-38	0	63*	-2	-5
Cc1ccccc1OCCC(=O)OCC(=O)Nc1ccc2[nH]c(=O)[nH]c2c1	-4	5	-1	12	-2	.
O=C1N=c2ccccc2=C1c1sc(=S)n(-c2ccc(O)cc2)c1O	-1	-3	1	-12	-1	.
O=C(NCc1ccco1)c1ccc2c(c1)OCCO2	12	-12	3	2	-1	.
COc1ccccc1CNC(=O)C1CC(c2cccc([N+](=O)[O-])c2)=NO1 (centres undefined)	18	-6	0	55*	1	13
O=C(CSc1nnc(Cn2nnc3ccccc32)o1)N(Cc1ccc(F)cc1)c1ccccc1	23	20	5	57*	-8	61*
CC[C@]12c3[nH]c4ccc(OC)cc4c3CCN1C(=O)C(CC(=O)NCCN1CCOCC1)C[C@@H]2C(=O)N1CCN(C(=O)c2ccco2)CC1 (some centres undefined)	-5	3	0	.	1	.
CCOc1ccccc1NC(=O)C1COc2ccccc2O1 (centres undefined)	20	-20	3	-14	-2	.
CCOc1ccc(C(=O)COC(=O)c2cc([N+](=O)[O-])ccc2N2CCOCC2)cc1	-6	-23	3	53*	-5	7
Cc1ccc(O)c(NC(=O)c2cc(-c3cccs3)on2)c1	-13	-45	9	88*	4	17
S=C1NCCc2ccc(Cl)cc2C1c1ccccc1Cl (centres undefined)	0	-21	-1	-17	-1	.
O=C(COC(=O)CNC(=O)c1ccccc1Cl)Nc1ccccc1Cl	28	-2	2	-9	4	.
CCC/C(O)=C1\C(=O)CC(C)(C)CC1=Nc1ccc(OC)cc1OC	5	-40	-1	62*	0	39
COC(=O)c1cnc(Oc2ccc(NC(=O)NC(=O)c3c(OC)cccc3OC)cc2)cc1C(F)(F)F	-27	-77	2	66*	21	60*
COC(=O)c1ccc2[nH]c(C3(O)CCCCC3)c(C)c2c1	-7	-59	3	-49	3	.
CSc1ncnc2c1ncn2CCCNCc1ccc2c(c1)OCO2	5	.	.	.	.	.
O=C(CSc1nnc(-c2ccncc2)o1)Nc1ccccc1C(F)(F)F	-7	-2	-2	-6	-6	.
CC1CC(C)CN(C(=O)Cn2nnc(-c3ccc(Br)cc3)n2)C1 (centres undefined)	-21	-1	0	13	-6	.
SMILES	CRFBP-R2 block	697 NFkB inh	UPR CHOP act	Jurkat NFkB inh	XBP1 UPR activ	Jurkat NFkB conf
COC(=O)CSc1nsc(SCC(=O)OC)n1	-4	-46	-2	62*	2	10
Cc1cc(N2CCOCC2)ccc1/C=C1\SC(=O)N(C(C)C)C1=O	-35	-101	2	-170	4	-58
COc1ccc(NC(=O)CS(=O)c2ccc(Br)cc2)cc1 (centres undefined)	-2	8	1	2	-2	.
O=C(NC1CCCCC1)C1CCCN1S(=O)(=O)c1cccc2nsnc12 (centres undefined)	-2	6	0	15	2	.
O=C(Nc1ccc2oc(-c3ccncc3)nc2c1)c1ccccc1	-7	-19	4	-9	4	.
O/C(=C\c1ccc2ccccc2n1)c1ccc(O)cc1O	-34	-186	1	-170	-2	-15
CCN(C[C@H]1N[C@@](C)(C(=O)OC)[C@H]2C(=O)N(Cc3ccccc3)C(=O)[C@@H]12)S(=O)(=O)c1ccccc1	8	0	0	-2	-3	.
CN(CC(=O)Nc1ccc(F)c(F)c1F)C(=O)C1=NN(c2ccccc2)C(=O)CC1	12	-7	-2	-7	1	.
CC(=O)N1CCN(S(=O)(=O)c2cccc(C(=O)NCCc3ccc(Cl)cc3)c2)CC1	2	7	2	2	-1	.
COc1ccc([C@H]2CC(=O)C=C(c3cc(C)ccc3OC)C2)cc1	6	-12	1	58*	-3	26
COc1ccc(N/C=C/C(=O)c2ccc(C)cc2)c([N+](=O)[O-])c1	2	-191	8	-179	0	-84
COc1cc(-c2ccc3oc(-c4ccsc4)c(C#CC4(O)CCCCC4)c3c2)cc(OC)c1OC	-26	-5	2	2	7	.
Cc1ccc(NC(=O)C(=O)NCC2CCCN2S(=O)(=O)c2cccs2)cc1C (centres undefined)	-9	-6	3	-1	0	.
CCOc1cc(C(=O)N=c2sccn2C)ccc1OC(F)F	-10	-30	1	-31	-1	.
Cc1ccc(C(=O)OCC(=O)N2CCC(C)CC2)cc1S(=O)(=O)N1CCOCC1	14	.	.	.	.	.
CCN(CC)c1ccc2cc(C(C)=O)c(=O)oc2c1	-169	0	3	2	1	.
C=CCOC(=O)C1=C[C@H](C(C)(C)C)[C@@H](CCCO)[C@H](OCC)O1	5	8	-1	-14	0	.
Cc1ccc(CN=C(N)Nc2nc(C)cc(C)n2)cc1	-7	-39	0	73*	1	17
CCOC(=O)c1ccc(NC(=O)CCCN2C(=O)NC3(CCCC3)C2=O)cc1	5	-10	2	-3	0	.
CCc1ccccc1NC(=O)CN(C)C(=O)c1cc(C2CC2)nc2c1cnn2C(C)C	0	9	-1	2	1	.
CCCS(=O)(=O)N1CCC(C(=O)NCCCN(CC)c2cccc(C)c2)CC1	-1	22	0	4	-7	.
COc1ccc(CCN2CC(C(=O)Nc3ccccc3F)CC2=O)cc1OC (centres undefined)	0	16	0	4	-2	.
CCNc1nc(Sc2ccc(C)cc2)cc(C(F)(F)F)n1	0	-24	-1	6	4	.
Cc1onc(-c2c(F)cccc2Cl)c1C(=O)N(C)CCc1ccccn1	-1	0	-1	-8	-6	.
COc1cc(C(=O)OCC(=O)Nc2sccc2C(N)=O)cc(OC)c1OC	-8	-44	0	54*	7	24

Bioassay records: PubChem BioAssay, Sanford-Burnham Center for Chemical Genomics
